Where “and” joins values, the source holds several entries; their conditions need not be identical. Equal entries are not always repeated.
System: U2OS
Assay: Multiplex assay against U2OS
Assay type: toxicity, cell-based
Conditions: human
How it was run: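 Hoechst33342, BioTracker Green Microtubule Cytoskeleton Dye, MitoTracker Red and Annexin V Alexa Fluor 680 were added to live cells at seeding, and imaging on a CQ1 microscope at 37°C and 5% CO2 followed compound addition. Gating by CellPathfinder machine learning separated cells into Hoechst high-intensity objects or normal cells, then normal cells into healthy, pyknosed or fragmented nuclei, then pyknosed cells into mitotic or apoptotic. Per cents of healthy-nucleus cells are reported for the tubulin, mitochondrial-mass and membrane-permeability phenotypes.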

[1] = 12 h, 1 µM, compound concentration 1 uM
[2] = 12 h, 10 µM, compound concentration 10 uM
[3] = 24 h, 1 µM, compound concentration 1 uM
[4] = 24 h, 10 µM, compound concentration 10 uM
[5] = 48 h, 1 µM, compound concentration 1 uM
[6] = 48 h, 10 µM, compound concentration 10 uM

Cc1cc(Nc2ncc(Cl)c(Nc3ccccc3S(=O)(=O)C(C)C)n2)c(OC(C)C)cc1C1CCNCC1 [CERITINIB]
Population Apoptotic (%) [1]: 28.57% and 18.75%
Population Fragmented Nuclei (%) [1]: 3.31% and 3.57%
Population Healthy Nuclei (%) [1]: 78.68% and 58.33%
Population Hoechst High Intensity Objects (%) [1]: 0%
Population Membrane Permeable-Phenotype (%) [1]: 17.76% and 17.35%
Population Mitotic Cells (%) [1]: 71.43% and 81.25%
Population Normal (%) [1]: 100%
Population Pyknosed Nuclei (%) [1]: 18.01% and 38.1%
Population Tubulin-Different-Phenotype (%) [1]: 40.65% and 72.45%
Total Cell Count [1]: 272 and 168
Population Apoptotic (%) [2]: 77.85% and 68.91%
Population Fragmented Nuclei (%) [2]: 0.93% and 0.8%
Population Healthy Nuclei (%) [2]: 3.43% and 4%
Population Hoechst High Intensity Objects (%) [2]: 0%
Population Membrane Permeable-Phenotype (%) [2]: 36.36% and 80%
Population Mitochondria Different-Phenotype (%) [2]: 0%
Population Mitotic Cells (%) [2]: 22.15% and 31.09%
Population Normal (%) [2]: 100%
Population Pyknosed Nuclei (%) [2]: 95.64% and 95.2%
Population Tubulin-Different-Phenotype (%) [2]: 72.73% and 60%
Total Cell Count [2]: 321 and 125
Population Apoptotic (%) [3]: 29.58% and 27.12%
Population Fragmented Nuclei (%) [3]: 2.58% and 2.73%
Population Healthy Nuclei (%) [3]: 77.08% and 65.03%
Population Hoechst High Intensity Objects (%) [3]: 0.29% and 0%
Population Membrane Permeable-Phenotype (%) [3]: 4.09% and 6.72%
Population Mitotic Cells (%) [3]: 70.42% and 72.88%
Population Normal (%) [3]: 99.71% and 100%
Population Pyknosed Nuclei (%) [3]: 20.34% and 32.24%
Population Tubulin-Different-Phenotype (%) [3]: 29% and 47.06%
Total Cell Count [3]: 350 and 183
Population Apoptotic (%) [4]: 83.51% and 81.55%
Population Fragmented Nuclei (%) [4]: 1.89% and 2.42%
Population Healthy Nuclei (%) [4]: 6.6% and 14.52%
Population Hoechst High Intensity Objects (%) [4]: 0%
Population Membrane Permeable-Phenotype (%) [4]: 23.81% and 50%
Population Mitochondria Different-Phenotype (%) [4]: 9.52% and 5.56%
Population Mitotic Cells (%) [4]: 16.49% and 18.45%
Population Normal (%) [4]: 100%
Population Pyknosed Nuclei (%) [4]: 91.51% and 83.06%
Population Tubulin-Different-Phenotype (%) [4]: 71.43% and 33.33%
Total Cell Count [4]: 318 and 124
Population Apoptotic (%) [5]: 50% and 61.97%
Population Fragmented Nuclei (%) [5]: 3.8% and 3.81%
Population Healthy Nuclei (%) [5]: 77.4% and 62.38%
Population Hoechst High Intensity Objects (%) [5]: 0.2% and 0%
Population Membrane Permeable-Phenotype (%) [5]: 1.55% and 4.58%
Population Mitotic Cells (%) [5]: 50% and 38.03%
Population Normal (%) [5]: 99.8% and 100%
Population Pyknosed Nuclei (%) [5]: 18.8% and 33.81%
Total Cell Count [5]: 501 and 210
Population Apoptotic (%) [6]: 89.1% and 93.88%
Population Fragmented Nuclei (%) [6]: 2.94% and 5.04%
Population Healthy Nuclei (%) [6]: 46.08% and 53.78%
Population Hoechst High Intensity Objects (%) [6]: 0%
Population Mitochondria Different-Phenotype (%) [6]: 7.09% and 10.94%
Population Mitotic Cells (%) [6]: 10.9% and 6.12%
Population Normal (%) [6]: 100%
Population Pyknosed Nuclei (%) [6]: 50.98% and 41.18%
Population Tubulin-Different-Phenotype (%) [6]: 46.1% and 31.25%
Total Cell Count [6]: 306 and 119

NCCc1cn(S(=O)(=O)c2c(Cl)nc3sccn23)c2ccccc12.O=C(O)C(=O)O
Population Apoptotic (%) [1]: 66% and 81%
Population Fragmented Nuclei (%) [1]: 30% and 17%
Population Healthy Nuclei (%) [1]: 58% and 72%
Population Hoechst High Intensity Objects (%) [1]: 1%
Population Membrane Permeable-Phenotype (%) [1]: 9% and 4%
Population Mitochondria Different-Phenotype (%) [1]: 6% and 8%
Population Mitotic Cells (%) [1]: 33% and 18%
Population Normal (%) [1]: 98%
Population Pyknosed Nuclei (%) [1]: 10% and 9%
Population Tubulin-Different-Phenotype (%) [1]: 6%
Total Cell Count [1]: 280 and 116
Population Apoptotic (%) [2]: 71% and 82%
Population Fragmented Nuclei (%) [2]: 26% and 20%
Population Healthy Nuclei (%) [2]: 42% and 53%
Population Hoechst High Intensity Objects (%) [2]: 5% and 4%
Population Membrane Permeable-Phenotype (%) [2]: 42% and 30%
Population Mitochondria Different-Phenotype (%) [2]: 60% and 71%
Population Mitotic Cells (%) [2]: 28% and 17%
Population Normal (%) [2]: 94% and 95%
Population Pyknosed Nuclei (%) [2]: 30% and 26%
Population Tubulin-Different-Phenotype (%) [2]: 59% and 50%
Total Cell Count [2]: 221 and 115
Population Apoptotic (%) [3]: 69% and 78%
Population Fragmented Nuclei (%) [3]: 25% and 20%
Population Healthy Nuclei (%) [3]: 66% and 70%
Population Hoechst High Intensity Objects (%) [3]: 1%
Population Membrane Permeable-Phenotype (%) [3]: 6% and 9%
Population Mitochondria Different-Phenotype (%) [3]: 5% and 7%
Population Mitotic Cells (%) [3]: 30% and 21%
Population Normal (%) [3]: 98%
Population Pyknosed Nuclei (%) [3]: 8% and 9%
Population Tubulin-Different-Phenotype (%) [3]: 3% and 7%
Total Cell Count [3]: 326 and 151
Population Apoptotic (%) [4]: 83% and 86%
Population Fragmented Nuclei (%) [4]: 29% and 20%
Population Healthy Nuclei (%) [4]: 38% and 46%
Population Hoechst High Intensity Objects (%) [4]: 6% and 3%
Population Membrane Permeable-Phenotype (%) [4]: 26%
Population Mitochondria Different-Phenotype (%) [4]: 63% and 67%
Population Mitotic Cells (%) [4]: 16% and 13%
Population Normal (%) [4]: 93% and 96%
Population Pyknosed Nuclei (%) [4]: 31% and 33%
Population Tubulin-Different-Phenotype (%) [4]: 26% and 38%
Total Cell Count [4]: 240 and 116
Population Apoptotic (%) [5]: 81% and 85%
Population Fragmented Nuclei (%) [5]: 21%
Population Healthy Nuclei (%) [5]: 70% and 66%
Population Hoechst High Intensity Objects (%) [5]: 1% and 6%
Population Membrane Permeable-Phenotype (%) [5]: 5% and 10%
Population Mitochondria Different-Phenotype (%) [5]: 4% and 7%
Population Mitotic Cells (%) [5]: 18% and 14%
Population Normal (%) [5]: 98% and 93%
Population Pyknosed Nuclei (%) [5]: 8% and 12%
Population Tubulin-Different-Phenotype (%) [5]: 2% and 7%
Total Cell Count [5]: 454 and 182
Population Apoptotic (%) [6]: 92%
Population Fragmented Nuclei (%) [6]: 37% and 29%
Population Healthy Nuclei (%) [6]: 27% and 34%
Population Hoechst High Intensity Objects (%) [6]: 7%
Population Membrane Permeable-Phenotype (%) [6]: 25% and 42%
Population Mitochondria Different-Phenotype (%) [6]: 56% and 65%
Population Mitotic Cells (%) [6]: 7%
Population Normal (%) [6]: 92%
Population Pyknosed Nuclei (%) [6]: 35%
Population Tubulin-Different-Phenotype (%) [6]: 25% and 42%
Total Cell Count [6]: 241 and 127

Nc1nccc(-c2ccn3c(N)nccc23)n1
Population Apoptotic (%) [1]: 36.59% and 39.13%
Population Fragmented Nuclei (%) [1]: 1.59% and 3.62%
Population Healthy Nuclei (%) [1]: 89.07% and 79.71%
Population Hoechst High Intensity Objects (%) [1]: 0%
Population Membrane Permeable-Phenotype (%) [1]: 0.51% and 5.45%
Population Mitochondria Different-Phenotype (%) [1]: 0.26% and 7.27%
Population Mitotic Cells (%) [1]: 63.41% and 60.87%
Population Normal (%) [1]: 100%
Population Pyknosed Nuclei (%) [1]: 9.34% and 16.67%
Population Tubulin-Different-Phenotype (%) [1]: 1.28% and 0.91%
Population Apoptotic (%) [2]: 37.93% and 47.62%
Population Fragmented Nuclei (%) [2]: 1.07% and 2.9%
Population Healthy Nuclei (%) [2]: 91.15% and 81.88%
Population Hoechst High Intensity Objects (%) [2]: 0%
Population Membrane Permeable-Phenotype (%) [2]: 0.88% and 1.77%
Population Mitochondria Different-Phenotype (%) [2]: 0.59% and 8.85%
Population Mitotic Cells (%) [2]: 62.07% and 52.38%
Population Normal (%) [2]: 100%
Population Pyknosed Nuclei (%) [2]: 7.77% and 15.22%
Population Tubulin-Different-Phenotype (%) [2]: 1.47% and 0%
Total Cell Count [2]: 373 and 138
Population Apoptotic (%) [3]: 48.28% and 64.29%
Population Fragmented Nuclei (%) [3]: 1.88% and 4%
Population Healthy Nuclei (%) [3]: 88.23% and 88%
Population Hoechst High Intensity Objects (%) [3]: 0%
Population Membrane Permeable-Phenotype (%) [3]: 0% and 3.25%
Population Mitochondria Different-Phenotype (%) [3]: 0.39% and 5.19%
Population Mitotic Cells (%) [3]: 51.72% and 35.71%
Population Normal (%) [3]: 100%
Population Pyknosed Nuclei (%) [3]: 9.9% and 8%
Population Tubulin-Different-Phenotype (%) [3]: 1.16% and 0.65%
Population Apoptotic (%) [4]: 40.48% and 37.04%
Population Fragmented Nuclei (%) [4]: 3.09% and 2.73%
Population Healthy Nuclei (%) [4]: 88.8% and 82.51%
Population Hoechst High Intensity Objects (%) [4]: 0%
Population Membrane Permeable-Phenotype (%) [4]: 0.22% and 0.66%
Population Mitochondria Different-Phenotype (%) [4]: 0.22% and 2.65%
Population Mitotic Cells (%) [4]: 59.52% and 62.96%
Population Normal (%) [4]: 100%
Population Pyknosed Nuclei (%) [4]: 8.11% and 14.75%
Population Tubulin-Different-Phenotype (%) [4]: 1.09% and 0%
Total Cell Count [4]: 518 and 183
Population Apoptotic (%) [5]: 45.74% and 43.75%
Population Fragmented Nuclei (%) [5]: 1.77% and 2.26%
Population Healthy Nuclei (%) [5]: 88.99% and 85.66%
Population Hoechst High Intensity Objects (%) [5]: 0%
Population Membrane Permeable-Phenotype (%) [5]: 1.33% and 2.64%
Population Mitochondria Different-Phenotype (%) [5]: 0.11% and 5.73%
Population Mitotic Cells (%) [5]: 54.26% and 56.25%
Population Normal (%) [5]: 100%
Population Pyknosed Nuclei (%) [5]: 9.24% and 12.08%
Population Tubulin-Different-Phenotype (%) [5]: 1.44% and 1.32%
Population Apoptotic (%) [6]: 43.48% and 40%
Population Fragmented Nuclei (%) [6]: 3.29% and 3.46%
Population Healthy Nuclei (%) [6]: 87.54% and 84.43%
Population Hoechst High Intensity Objects (%) [6]: 0% and 0.34%
Population Membrane Permeable-Phenotype (%) [6]: 0.91% and 2.05%
Population Mitochondria Different-Phenotype (%) [6]: 0.23% and 2.87%
Population Mitotic Cells (%) [6]: 56.52% and 60%
Population Normal (%) [6]: 100% and 99.66%
Population Pyknosed Nuclei (%) [6]: 9.17% and 12.11%
Population Tubulin-Different-Phenotype (%) [6]: 1.03% and 2.46%

Reference: ChEMBL document CHEMBL5724801, “EUbOPEN Chemogenomics Library - Multiplex” (2024)
